# Measured values reported in ChEMBL document CHEMBL1150800, “Multiple-dose escalation study of the safety, pharmacokinetics, and biologic activity of oral AMD070, a selective CXCR4 receptor inhibitor, in human subjects” (Antimicrob Agents Chemother, 2007).
# Columns and labels:
# Homo sapiens [1] = assay: AUC ( 0 to infinity) in fasting healthy human at 400 mg, po administered as single dose after 12 hrs; type: ADME, organism-based, Plasma; parameters: dose 400 mg, time infinity, route oral; conditions: in vivo
# How it was run: (§1)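 Healthy male volunteers, three per cohort, one oral dose after 8-h overnight fast, fasting kept until 1 h post-dose. Plasma sampled predose and at 0.5, 1, 1.5, 2, 3, 4, 6, 8, 12, 16, 20, 24 h. Levels by validated HPLC-MS/MS (liquid-liquid extraction, positive-ion electrospray). Noncompartmental analysis, log-linear trapezoidal AUC, summarized per cohort.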
# [2] = Tmax in fasting healthy human at 200 mg, po administered as single dose; type: ADME, organism-based; conditions: in vivo
# How it was run: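 Healthy male volunteers (cohort C, n=3) took one oral dose after an 8-h overnight fast and kept fasting to 1 h post-dose. Drug was measured by validated HPLC-MS/MS (positive electrospray), and Tmax was taken by noncompartmental analysis of individual curves.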
# [3] = Half life in dog; type: ADME, organism-based, Canis lupus familiaris; conditions: in vivo
# [4] = Cmax in fasting healthy human at 200 mg, po administered every 12 hrs; type: ADME, organism-based; parameters: dose 200 mg, route oral; conditions: in vivo
# How it was run: (§2)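 Six healthy men per cohort dosed orally q12h for seven doses. Morning doses given after 8-h fast, with fasting until 1 h post-dose. After the final dose (72 h after the first) plasma was sampled predose and 0.5–24 h. Validated HPLC-MS/MS assay. Noncompartmental parameters (log-linear trapezoidal AUC) from all time points, summarized per cohort.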
# [5] = Drug level in fasting healthy human at 100 mg, po administered as single dose after 12 hrs; type: ADME, organism-based; conditions: in vivo, read-out: Drug uptake; how it was run: as §1
# [6] = Cmax in fasting healthy human at 400 mg, po administered as single dose; type: ADME, organism-based; parameters: dose 400 mg, route oral; conditions: in vivo; how it was run: as §1
# [7] = Tmax in fasting healthy human at 100 mg, po administered as single dose; type: ADME, organism-based; conditions: in vivo; how it was run: as §1
# [8] = Drug level in fasting healthy human at 100 mg, po administered every 12 hrs measured after 72 hrs; type: ADME, organism-based; conditions: in vivo, read-out: Drug uptake; how it was run: as §2
# [9] = Tmax in fasting healthy human at 400 mg, po administered every 12 hrs; type: ADME, organism-based; conditions: in vivo
# How it was run: (§3)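 Six healthy male volunteers per cohort received seven oral doses q12h. Morning doses followed an 8-h fast, with fasting continued until 1 h post-dose. After the final dose (72 h after the first), plasma was sampled pre-dose and at 0.5–24 h, and assayed by validated HPLC-MS/MS. Tmax came from individual noncompartmental analysis, summarized per cohort.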
# Homo sapiens [10] = assay: Apparent volume of distribution in fasting healthy human at 100 mg, po administered as single dose after 12 hrs; type: ADME, organism-based; conditions: in vivo; how it was run: as §1
# [11] = Drug level in fasting healthy human at 200 mg, po administered as single dose after 12 hrs; type: ADME, organism-based; conditions: in vivo, read-out: Drug uptake; how it was run: as §1
# Homo sapiens [12] = assay: AUC ( 0 to infinity) in fasting healthy human at 100 mg, po administered as single dose after 12 hrs; type: ADME, organism-based, Plasma; parameters: dose 100 mg, route oral, time infinity; conditions: in vivo; how it was run: as §1
# [13] = Tmax in fasting healthy human at 200 mg, po administered every 12 hrs; type: ADME, organism-based; conditions: in vivo; how it was run: as §3
# [14] = Drug level in fasting healthy human at 200 mg, po administered every 12 hrs measured after 72 hrs; type: ADME, organism-based; conditions: in vivo, read-out: Drug uptake; how it was run: as §2
# [15] = Cmax in fasting healthy human at 400 mg, po administered every 12 hrs; type: ADME, organism-based; parameters: dose 400 mg, route oral; conditions: in vivo; how it was run: as §2
# [16] = Tmax in fasting healthy human at 50 mg, po administered as single dose; type: ADME, organism-based; conditions: in vivo
# How it was run: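 Healthy male volunteers, three per cohort, took one oral dose after an 8-h overnight fast and stayed fasting until 1 h post-dose. Tmax came from per-subject noncompartmental analysis, summarized by cohort.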
# [17] = Cmax in fasting healthy human at 100 mg, po administered as single dose; type: ADME, organism-based; parameters: dose 100 mg, route oral; conditions: in vivo; how it was run: as §1
# Homo sapiens [18] = assay: Decrease in CD4 cell count in fasting healthy human at 100 mg, po administered every 12 hrs measured after 24 hrs relative to baseline; type: functional; parameters: scale not given: the % may be the effect or the level left
# How it was run: (§4)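 CD4+ counts drawn before the first dose and at 2, 4, 6, 8 and 24 h after the final (seventh) q12h oral dose in fasting healthy men. Each post-dose value divided by the baseline value to give a ratio. Deviation from no effect tested by Wilcoxon rank sum, dose trend by Jonckheere-Terpstra.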
# [19] = Drug level in fasting healthy human at 400 mg, po administered every 12 hrs measured after 84 hrs; type: ADME, organism-based; conditions: in vivo, read-out: Drug uptake; how it was run: as §2
# [20] = Cmax in fasting healthy human at 200 mg, po administered as single dose; type: ADME, organism-based; parameters: dose 200 mg, route oral; conditions: in vivo; how it was run: as §1
# Homo sapiens [21] = assay: Decrease in CD4 cell count in fasting healthy human at 200 mg, po administered every 12 hrs measured after 24 hrs relative to baseline; type: functional; parameters: scale not given: the % may be the effect or the level left; how it was run: as §4
# Homo sapiens [22] = assay: Half life in fasting healthy human at 50 mg, po administered as single dose after 12 hrs; type: ADME, organism-based; conditions: in vivo; how it was run: as §1
# [23] = Drug level in fasting healthy human at 200 mg, po administered every 12 hrs measured after 84 hrs; type: ADME, organism-based; conditions: in vivo, read-out: Drug uptake; how it was run: as §2
# [24] = Half life in rat; type: ADME, organism-based; conditions: in vivo
# [25] = Oral bioavailability in dog; type: ADME, organism-based, Canis lupus familiaris; conditions: in vivo
# Homo sapiens [26] = assay: Apparent volume of distribution in fasting healthy human at 400 mg, po administered as single dose after 12 hrs; type: ADME, organism-based; conditions: in vivo; how it was run: as §1
# [27] = Drug level in fasting healthy human at 400 mg, po administered as single dose after 12 hrs; type: ADME, organism-based; conditions: in vivo, read-out: Drug uptake; how it was run: as §1
compound,measurement,setting,value
NCCCCN(Cc1nc2ccccc2[nH]1)[C@H]1CCCc2cccnc21 [MAVORIXAFOR],AUC,Homo sapiens [1],6716 ng·h/mL
same,Tmax,[2],1 h
same,half-life,[3],42 min
same,Cmax,[4],793 ng/mL
same,concentration at 12 h,[5],2.1 ng/mL
same,Cmax,[6],1400 ng/mL
same,Tmax,[7],1.5 h
same,concentration at 72 h,[8],6.8 ng/mL
same,Tmax,[9],1.8 h
same,Vd,Homo sapiens [10],3940 L
same,concentration at 12 h,[11],11.6 ng/mL
same,AUC,Homo sapiens [12],358 ng·h/mL
same,Tmax,[13],1.8 h
same,concentration at 72 h,[14],31 ng/mL
same,Cmax,[15],2300 ng/mL
same,Tmax,[16],1.5 h
same,Cmax,[17],276 ng/mL
same,Activity,Homo sapiens [18],80%
same,concentration at 84 h,[19],137 ng/mL
same,Cmax,[20],995 ng/mL
same,Activity,Homo sapiens [21],80%
same,t1/2,Homo sapiens [22],10.8 h
same,concentration at 84 h,[23],33 ng/mL
same,half-life,[24],84 min
same,bioavailability,[25],80%
same,Vd,Homo sapiens [26],918 L
same,concentration at 12 h,[27],44.6 ng/mL
